From ChEMBL document CHEMBL5338794, “Optimization of Orally Bioavailable Antileishmanial 2,4,5-Trisubstituted Benzamides” (J Med Chem, 2023)
Converted amounts (≈) assume the structure as drawn. The source made the active and inactive calls. The rule behind the calls is not given here.

Tests used:
[1] = Metabolic stability in CD-1 mouse liver microsomes assessed as half life at 1 uM and measured upto 60 mins in presence of NADPH regenerating system by LC-MS/MS analysis; type: ADME, Microsome; conditions: 1 h
How it was run: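 Half-life and intrinsic clearance determined by incubation with mouse liver microsomes.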

[2] = Half life in CD-1 mouse at 10 mg/kg,po and measured upto 24 hrs by LC-MS/MS analysis; type: ADME, organism-based; conditions: in vivo
How it was run: (§1)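 Single oral dose to mice at 10 mg/kg, in 20% PEG 400/80% (20% SBE-beta-CD in water). Plasma concentration–time profile used for t1/2, Cmax, Tmax, AUC, CL, apparent Vd and bioavailability (F).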

Leishmania mexicana [3] = assay: Antileishmanial activity against Leishmania mexicana MNZY/BZ/62/M379 promastigotes infected in BALB/c mouse assessed as footpad lesion development at 50 mg/kg, po QD for 10 days administered at day 18 postinfection and measured after 5 weeks postinfection by caliper analysis; type: functional, organism-based; conditions: time 10.0 day
How it was run: (§2)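 BALB/c mice, 5 per group, infected with L. mexicana by footpad injection. Vehicle or HCl salt of compound given by oral gavage at 50 mg/kg/day for 10 consecutive days from day 18 postinfection. Lesion size measured by caliper up to 5 weeks postinfection, reported as mean ± SD. Groups compared by Mann–Whitney.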

Plasma [4] = assay: Time during which plasma concentration exceeds EC50 for inhibition of proliferation of luciferase expressing Leishmania mexicana intracellular amastigotes cultured in mouse J774.A1 cells infected to CD-1 mouse at 3 mg/kg,iv by LC-MS/MS analysis; type: organism-based; conditions: in vivo
Leishmania mexicana [5] = assay: Antileishmanial activity against renilla luciferase-expressing Leishmania mexicana promastigotes infected in mouse J774.A1 cells assessed as inhibition of intracellular amastigotes growth incubated for 96 hrs by Renilla luciferase assay; type: functional, organism-based; conditions: J774.A1, 96 h
[6] = Tmax in CD-1 mouse at 10 mg/kg,po and measured upto 24 hrs by LC-MS/MS analysis; type: ADME, organism-based; conditions: in vivo; how it was run: as §1
Plasma [7] = assay: Time during which plasma concentration exceeds EC50 for inhibition of proliferation of luciferase expressing Leishmania mexicana intracellular amastigotes cultured in mouse J774.A1 cells infected to CD-1 mouse at 10 mg/kg,po by LC-MS/MS analysis; type: organism-based; conditions: in vivo
How it was run: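 Time that plasma concentration stays above the intracellular-amastigote EC50, read from the plasma profile after a single oral dose at 10 mg/kg in 20% PEG 400/80% (20% SBE-beta-CD in water).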

[8] = Cmax in CD-1 mouse at 3 mg/kg,iv and measured upto 24 hrs by LC-MS/MS analysis; type: ADME, organism-based; parameters: dose 3 mg/kg, time < 24 hrs, route iv; conditions: in vivo
How it was run: (§3)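 Single intravenous dose to mice at 3 mg/kg. Plasma concentration–time profile used for t1/2, Cmax, AUC, clearance and steady-state volume of distribution.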

[9] = Kinetic aqueous solubility of the compound in PBS at pH 7.4 incubated for 18 hrs by LC-MS analysis; type: physicochemical; conditions: read-out: Kinetic_solubility
[10] = Cmax in CD-1 mouse at 10 mg/kg,po and measured upto 24 hrs by LC-MS/MS analysis; type: ADME, organism-based; parameters: dose 10 mg/kg, time < 24 hrs, route po; conditions: in vivo; how it was run: as §1
Leishmania mexicana [11] = assay: Antileishmanial activity against Leishmania mexicana MNZY/BZ/62/M379 promastigotes infected in BALB/c mouse assessed as fold reduction in footpad lesion development by measuring lesion size at 50 mg/kg, po QD for 10 days administered at day 18 postinfection and measured at 5 weeks postinfection by caliper analysis; type: functional; conditions: time 10 day; how it was run: as §2
[12] = Oral bioavailability in CD-1 mouse at 10 mg/kg and measured upto 24 hrs by LC-MS/MS analysis; type: ADME, organism-based; conditions: in vivo; how it was run: as §1
[13] = Volume of distribution in CD-1 mouse at 3 mg/kg,iv and measured upto 24 hrs by LC-MS/MS analysis; type: ADME, organism-based; conditions: in vivo; how it was run: as §3
BJ = assay: Cytotoxicity against human BJ cells assessed as reduction in cell viability incubated for 72 hrs by Cell TiterGlo assay; type: functional, cell-based
[14] = Clearance in CD-1 mouse at 3 mg/kg,iv and measured upto 24 hrs by LC-MS/MS analysis; type: ADME, organism-based; conditions: in vivo; how it was run: as §3
[15] = Clearance in CD-1 mouse at 10 mg/kg,po and measured upto 24 hrs by LC-MS/MS analysis; type: ADME, organism-based; conditions: in vivo; how it was run: as §1
[16] = AUC in CD-1 mouse at 10 mg/kg,po and measured upto 24 hrs by LC-MS/MS analysis; type: ADME, organism-based; parameters: time < 24 hrs, dose 10 mg/kg, route po; conditions: in vivo; how it was run: as §1
[17] = Half life in CD-1 mouse at 3 mg/kg,iv and measured upto 24 hrs by LC-MS/MS analysis; type: ADME, organism-based; conditions: in vivo; how it was run: as §3
[18] = Volume of distribution in CD-1 mouse at 10 mg/kg,po and measured upto 24 hrs by LC-MS/MS analysis; type: ADME, organism-based; conditions: in vivo; how it was run: as §1
[19] = AUC in CD-1 mouse at 3 mg/kg,iv and measured upto 24 hrs by LC-MS/MS analysis; type: ADME, organism-based; parameters: time < 24 hrs, dose 3 mg/kg, route iv; conditions: in vivo; how it was run: as §3

Row | t1/2 [1] | t1/2 [2] | Tmax [6] | Cmax [8] | solubility kinetic at 18 h [9] | Cmax [10] | F [12] | Vd [13] | CL [14] | CL/F [15] | AUC [16] | t1/2 [17] | Vd [18] | AUC [19] | Compound | Activity (Leishmania mexicana [3]) | T>EC50 (Plasma [4]) | EC50 (Leishmania mexicana [5]) | T>EC50 (Plasma [7]) | fold change (FC) (Leishmania mexicana [11]) | EC50 (BJ)
1 | 1.92 h | 3.6 h | 2 h | 1950 nM | 46 µM (≈ 18.2 µg/mL) | 1000 nM | 80% | 9.3 L/kg | 42.8 mL/min/kg | 53.5 mL/min/kg | 7.82 µM·h | 3.4 h | 6.8 L/kg | 2.85 µM·h | O=C(Nc1ccc(Cl)c(Cl)c1)c1ccc(N2CCNCC2)c([N+](=O)[O-])c1 | inactive | 1.5 h | 0.7 µM | 5.5 h | 10 | 15 µM
2 | 0.5 h |  |  |  | 188 µM (≈ 68.7 µg/mL) |  |  |  |  |  |  |  |  |  | Cc1cc(Cl)c(Cl)cc1NC(=O)c1ccc(N2CCNCC2)nc1 |  |  | 0.9 µM |  |  | 24 µM
3 | 2.17 h |  |  |  | 6.3 µM (≈ 3.12 µg/mL) |  |  |  |  |  |  |  |  |  | O=C(Nc1cncc(-c2nc3ccccc3s2)c1)c1cc([N+](=O)[O-])c(N2CCNCC2)cc1Cl |  |  | 0.6 µM |  |  | 15.3 µM
